Measurements taken from PMC7299178 (Angewandte Chemie (International ed. in English), 2019).

What was measured:
[1] = Micelle size in water by TEM and DLS; type: physicochemical
How it was run: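 Test material was a linear-brush diblock copolymer (PMMA block plus a peptide-acrylamide/DMA brush block), self-assembled into micelles in water. Particle diameter was measured by TEM imaging, and hydrodynamic diameter by DLS. TEM images were also taken after thermolysin treatment (thermolysin cleaves the Gly–Leu amide bond of the peptide side chains).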

thermolysin = thermolysin (Bacillus thermoproteolyticus, UniProt P00800)
Chain of thermolysin (P00800 233-548, species assumed): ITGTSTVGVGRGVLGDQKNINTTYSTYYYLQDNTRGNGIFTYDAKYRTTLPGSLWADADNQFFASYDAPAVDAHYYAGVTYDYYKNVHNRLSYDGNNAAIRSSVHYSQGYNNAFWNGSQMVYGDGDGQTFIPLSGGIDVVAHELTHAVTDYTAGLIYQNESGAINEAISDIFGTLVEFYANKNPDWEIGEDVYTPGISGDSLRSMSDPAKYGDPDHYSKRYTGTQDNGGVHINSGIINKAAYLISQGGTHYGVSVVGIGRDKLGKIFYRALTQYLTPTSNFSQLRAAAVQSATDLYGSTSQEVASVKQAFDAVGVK

PMMA90-b-poly(PepAm21-co-DMA63) [P8]
hydrodynamic diameter (DLS) ([1]; micelles in water, dynamic light scattering): 28 nm | micelle diameter (TEM) ([1]; spherical micelles assembled in water, transmission electron microscope): 24 nm | morphology change of micelles upon treatment with thermolysin (thermolysin; TEM and DLS, spherical micelles before treatment): underwent a phase transition into a worm-like phase | change of particle diameter with deactivated thermolysin (thermolysin; same cleavage conditions, thermolysin pretreated with ethylenediaminetetraacetic acid, DLS): no change in diameter
